PGC1a Ac signal: compounds raising PGC1a acetylation signal, primary screen, PGC1a modulator project, cell-based, U2OS, AlphaScreen, signal-increasing mode; hit rate 0.21% among 350,000; AID 651723, 2012; overnight; activation, % at 15.6 µM;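 active means every replicate reaching activation of at least 50%, whatever the mean replicate activation; inconclusive means replicates that disagree or another doubt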;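 further: hits raise the AlphaScreen acetylation signal above neutral controls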
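System: Flag-PGC1a/GCN5 U2OS cells | Quantity: 7000 cells/well | Times: Overnight compound treatment, 37 °C | Measured by: AlphaScreen proximity luminescence, anti-acetyl-lysine antibody | Dosing: One concentration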
G6PC hep suppr: suppressors of forskolin-stimulated G6PC mRNA, dose response, PGC-1a acetylation activator project, cell-based, hepatocytes, RT-qPCR, cherry-picked samples. G6PC suppression (normalized activity, % of positive control; higher = more suppression), % at 26 µM. primary mouse hepatocytes. AID 743463, 2014. 240 tested, under 10 active. shares compounds with PGC1a Ac signal;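 active means dose curves showing G6PC suppression whose half-maximal dose is at most twice the top valid dose; inconclusive means flat curves with moderate negative activity, or unreliable fits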;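 further: G6PC expression relative to GAPDH housekeeping gene as delta delta Ct; 0% = median of neutral control wells and 100% = median of positive control wells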
PCK1 hep suppr: suppression of PCK1 mRNA in primary hepatocytes, dose response, PGC-1a acetylation activator project, cell-based, primary mouse hepatocytes, RT-qPCR, cherry-pick; shares compounds with PGC1a Ac signal; forskolin-stimulated; AID 743465, 2014; 230 tested, under 10 active; PCK1 expression decrease, unspecified at 26 µM;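 active means compounds lowering PCK1 expression whose fitted half-maximal concentration is at most twice the top tested dose; inconclusive means flat fit with moderate opposite-direction effect, or poor fit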;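 further: values are delta delta Ct of PCK1 relative to GAPDH; higher delta delta Ct means lower PCK1 expression so positive values indicate hits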
PGC1a hep suppr: suppression of PGC-1a mRNA in primary hepatocytes, dose response, PGC-1a acetylation activator project, cell-based, primary mouse hepatocytes, RT-qPCR, cherry-pick; AID 743467, 2014; shares compounds with PGC1a Ac signal; 240 tested, under 10 active; PGC-1a mRNA qPCR, forskolin; top dose 26 µM; max activity (PGC-1a expression decrease), %;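 active means compound lowering PGC-1a expression with fitted half-maximal concentration at most twice its top tested dose; inconclusive means flat curve with moderate opposite-direction effect, or poor fit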;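 further: 0% = neutral control wells median and 100% = positive control wells median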
Starred values were filed as active, the others as inactive; i = inactive; u = inconclusive; [ ] = dose if it differs, or a comment. These entries were drawn from the full list.

SMILES	PGC1a Ac signal	others
COc1ccc(C[C@H]2NC[C@H](O)[C@H]2OC(C)=O)cc1	-90
c1cc(CNCCc2ccc3c(c2)OCO3)ccn1	-46
C[C@@H]1O[C@@H](O[C@H]2C[C@@H](O)[C@]3(CO)[C@H]4[C@H](O)C[C@]5(C)[C@@H](C6=CC(=O)OC6)CC[C@]5(O)[C@@H]4CC[C@]3(O)C2)[C@H](O)[C@H](O)[C@H]1O	-83
O=C1NCN(c2ccccc2)C12CCN(C(c1cccc3ccccc13)c1nnnn1C1CCCCC1)CC2 (stereo unspecified)	67*	G6PC hep suppr=-9;PCK1 hep suppr=45;PGC1a hep suppr=u
Cc1nc2c(=O)n(C)c(=O)nc-2n(C)n1	-78
O=C1NC2C(=CC(O)C(O)C2O)c2cc3c(cc21)OCO3 (stereo unspecified)	-85
CC1CC(C)(O)CC(C(O)CC2CC(=O)NC(=O)C2)C1=O (stereo unspecified)	-77
C[C@@H]1CN([C@@H](C)CO)C(=O)c2c(c3ccccc3n2C)-c2ccccc2CO[C@@H]1CN(C)C(=O)Oc1ccccc1	u	G6PC hep suppr=488;PCK1 hep suppr=u;PGC1a hep suppr=276
Cc1ccc(OC(=O)N(C)C[C@H]2OCc3ccccc3-c3c(n(C)c4ccccc34)C(=O)N([C@@H](C)CO)C[C@H]2C)cc1	82*	G6PC hep suppr=109[23.5 µM];PCK1 hep suppr=84[23.5 µM];PGC1a hep suppr=104
CC12CCC(O)CC1CCC1C2CCC2(C)C(C3=CC(=O)OC3)CCC12O (stereo unspecified)	-80
Cn1ncnc2c(=O)n(C)c(=O)nc1-2	-100
CC1CCOC(=O)C=CC=CC(=O)OC2CC3OC4C5OC5(C)C(O)CC4(COC(=O)C1O)C2(C)C31CO1 (stereo unspecified)	-77
C[C@H]1CCC/C=C/C2C[C@H](O)CC2[C@H](O)/C=C/C(=O)O1 (stereo partly specified)	-72
